Data reported in paper PMC3272321 (Chemical biology & drug design, 2011).
Converted amounts (≈) assume the structure as drawn.

Experiments:
aqueous solubility = assay type: physicochemical; settings: water
[1] = tested on: lung adenocarcinoma H441 cells; assay: cell proliferation by hexosaminidase assay; assay type: cell-based, Human; settings: 1 and 10 μM, 24–72 h
Procedure, shortened: (§1)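 Cells seeded at 5×10^3/well, attached overnight, then exposed to the test compound for 24, 48 and 72 h. The compound was given from DMSO at 0.1% final DMSO in medium with 5% FBS, with DMSO-only controls. H441 were maintained in McCoy's 5A with 5% FBS. Panc-1 and MiaPaCa-2 were maintained in RPMI 1640 with 10% FBS. Readout was hexosaminidase: 7.5 mM p-nitrophenyl substrate solution (citrate, pH 5), 37°C 30 min, glycine/EDTA stop (pH 10.4), A405.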

[2] = tested on: pancreatic cancer cells MiaPaCa-2; assay: cell proliferation by hexosaminidase assay; assay type: cell-based; settings: MiaPaCa-2 cells, 1 and 10 μM, 24–72 h
Procedure, shortened: as §1

[3] = tested on: pancreatic cancer cells Panc-1; assay: cell proliferation by hexosaminidase assay; assay type: cell-based; settings: Panc-1 cells, 1 and 10 μM, 24–72 h
Procedure, shortened: as §1

xenograft Panc-1 tumors = assay: mouse model of xenograft Panc-1 tumors; assay type: in vivo, athymic nude mice; settings: 5 μg intraperitoneal daily for 3 weeks
Procedure, shortened: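 Five-week-old male athymic nude mice received 1 × 10^6 Panc-1 cells in each flank. Once tumors reached about 500 mm3, the test compound was given intraperitoneally at 5 μg/injection daily for 3 weeks. Tumors were measured weekly by caliper, with volume = length × width × depth × 0.5236. Tumors were excised and weighed at sacrifice. n = 4 per group versus untreated control, significance at p < 0.05.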

[4] = assay type: in vivo, athymic nude rats; settings: for route of clearance: images through 24 h
[5] = Tc-99m-labeled EFAH, intravenous, rats, 24 h

Row | solubility (aqueous solubility) [µg/mL] | injected dose accumulated in intestine [4, 5] [%] | injected dose accumulated in liver [4, 5] | accumulation of radiolabeled compound in tumor tissue ([4]; intravenous, rats with H441 xenograft, 24 h) | free Tc-99m radioactivity in rat urine by HPLC ([4]; urine collected after 30 min of injection) | Compound | anti-proliferative activity compared with EF24 [1] | anti-proliferative activity compared with EF24 [2] | anti-proliferative activity compared with EF24 [3] | excised tumor weight (xenograft Panc-1 tumors; at necropsy, control about 2.5 g) [g] | mean tumor volume reduction (xenograft Panc-1 tumors; versus control) [%] | tumor weight decrease (xenograft Panc-1 tumors; versus control) [%] | route of clearance ([4]; intravenous, rats)
1 | 1200 (≈ 3.85 mM) | – | – | – | – | O=C1C(=Cc2ccccc2F)CNCC1=Cc1ccccc1F [EF24, 3,5-Bis-(2-fluorobenzylidene)-4-piperidone, reference compound] | – | – | – | – | – | – | –
2 | 3500 (≈ 7.15 mM) | ~14.3 | Approximately 23.7% | – | – | NNc1ccc(C(=O)NCCN2CC(=Cc3ccccc3F)C(=O)C(=Cc3ccccc3F)C2)cn1 [EFAH, N-{2-[3,5-Bis-(2-fluorobenzylidene)-4-oxo-piperidin-1-yl]-ethyl}-6-hydrazinonicotinamide] | as effective as EF24 | as effective as EF24 | as effective as EF24 | 0.45 | 79 | 82 | mostly eliminated by hepatobiliary route
3 | – | – | – | measurable, but little | no free Tc-99m radioactivity was found | Tc-99m-labeled N-{2-[3,5-Bis-(2-fluorobenzylidene)-4-oxo-piperidin-1-yl]-ethyl}-6-hydrazinonicotinamide [Tc-99m-EFAH] | – | – | – | – | – | – | clearance depended on hepatobiliary route
